ChEMBL document CHEMBL4000147, “Pyrrolo[2,3-b]pyridine derivatives as potent Bruton's tyrosine kinase inhibitors” (Bioorg Med Chem, 2015)

Tests used:
[1] = target: T1, Tyrosine-protein kinase BTK (Homo sapiens, UniProt Q06187); test: Inhibition of BTK in human Ramos cells assessed as inhibition of anti human IgM-induced calcium influx preincubated for 20 mins in dark followed by anti human IgM induction for 8 mins by FLIPR assay; format: cell-based
[2] = target: T1, Tyrosine-protein kinase BTK; test: Inhibition of recombinant human His-tagged full length BTK expressed in baculovirus using biotin labeled peptide substrate after 1 hr by HRTF kinase/TR-FRET assay
[3] = Tmax in Sprague-Dawley rat at 4 mg/kg, po by LC/MS/MS analysis; format: ADME, organism-based; conditions: in vivo
How it was run: (§1)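 Three male SD rats (180–240 g) dosed orally, 4 mg/kg, dosing volume 5 mL/kg. Blood sampled at 2, 5, 15, 30 min and 1, 2, 4, 6, 8, 10, 24 h, centrifuged 4000 rpm 5 min at 4 °C. Plasma analysed after protein precipitation by LC/MS/MS in SRM mode with internal standard. Parameters from concentration–time data by noncompartmental analysis.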

[4] = AUClast in Sprague-Dawley rat at 4 mg/kg, po by LC/MS/MS analysis; format: ADME, organism-based; set-up: dose 4 mg/kg, route oral, time 0 - last; conditions: in vivo; how it was run: as §1
[5] = Half life in Sprague-Dawley rat at 4 mg/kg, po by LC/MS/MS analysis; format: ADME, organism-based; conditions: in vivo; how it was run: as §1
[6] = Cmax in Sprague-Dawley rat at 4 mg/kg, po by LC/MS/MS analysis; format: ADME, organism-based; set-up: dose 4 mg/kg, route oral; conditions: in vivo; how it was run: as §1
[7] = Clearance in Sprague-Dawley rat at 4 mg/kg, po by LC/MS/MS analysis; format: ADME, organism-based; conditions: in vivo; how it was run: as §1

T1 sequence (Q06187 whole entry): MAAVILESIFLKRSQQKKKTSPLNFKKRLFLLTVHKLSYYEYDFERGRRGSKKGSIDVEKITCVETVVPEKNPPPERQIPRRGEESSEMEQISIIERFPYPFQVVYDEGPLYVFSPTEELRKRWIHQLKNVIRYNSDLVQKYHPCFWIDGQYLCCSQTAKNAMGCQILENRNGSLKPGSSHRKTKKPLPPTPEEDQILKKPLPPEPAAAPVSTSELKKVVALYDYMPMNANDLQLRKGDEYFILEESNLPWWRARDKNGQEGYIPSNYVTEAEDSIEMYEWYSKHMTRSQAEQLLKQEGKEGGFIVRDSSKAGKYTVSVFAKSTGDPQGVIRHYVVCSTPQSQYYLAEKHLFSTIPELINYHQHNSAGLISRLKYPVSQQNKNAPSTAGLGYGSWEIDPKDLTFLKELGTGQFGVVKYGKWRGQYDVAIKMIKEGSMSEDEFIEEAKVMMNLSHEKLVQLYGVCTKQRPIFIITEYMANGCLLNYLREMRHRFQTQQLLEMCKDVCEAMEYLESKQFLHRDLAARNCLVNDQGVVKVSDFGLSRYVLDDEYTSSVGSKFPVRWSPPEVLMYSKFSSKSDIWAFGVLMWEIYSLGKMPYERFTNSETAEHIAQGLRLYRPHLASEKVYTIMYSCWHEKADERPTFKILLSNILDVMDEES

| Structure (SMILES) | IC50 [1] [nM] | IC50 [2] [nM] | Tmax [3] [h] | AUC(0-t) [4] [ng·h/mL] | half-life [5] [min] | Cmax [6] [ng/mL] | CL/F [7] [mL/min/kg] |
| --- | --- | --- | --- | --- | --- | --- | --- |
| COc1ccc(-c2cc3c(-c4cccc(-n5ccc6cc(C7CC7)cc(F)c6c5=O)c4CO)ccnc3[nH]2)cc1 | 56.3 | 27.3 | – | – | – | – | – |
| CC(=O)c1ccc(-c2cc3c(-c4cccc(-n5ccc6cc(C7CC7)cc(F)c6c5=O)c4CO)ccnc3[nH]2)cc1 | 32 | 21.3 | – | – | – | – | – |
| O=c1c2c(F)cc(C3CC3)cc2ccn1-c1cccc(-c2ccnc3[nH]c(C4=CCNCC4)cc23)c1CO | 3 | 28.3 | – | – | – | – | – |
| O=C(c1ccc(-c2cc3c(-c4cccc(-n5ccc6cc(C7CC7)cc(F)c6c5=O)c4CO)ccnc3[nH]2)cc1)N1CCCCC1 | 52 | 38 | – | – | – | – | – |
| CS(=O)(=O)N1CC=C(c2cc3c(-c4cccc(-n5ccc6cc(C7CC7)cc(F)c6c5=O)c4CO)ccnc3[nH]2)CC1 | 410 | 7.1 | – | – | – | – | – |
| CC(=O)c1cc(-c2cc3c(-c4cccc(-n5ccc6cc(C7CC7)cc(F)c6c5=O)c4CO)ccnc3[nH]2)cs1 | 69 | 78.1 | – | – | – | – | – |
| CN(C)C(=O)c1ccc(-c2cc3c(-c4cccc(-n5ccc6cc(C7CC7)cc(F)c6c5=O)c4CO)ccnc3[nH]2)cc1 | 94.2 | 12.1 | – | – | – | – | – |
| O=c1c2c(F)cc(C3CC3)cc2ccn1-c1cccc(-c2ccnc3[nH]c(C4=CCN(C5COC5)CC4)cc23)c1CO | 3 | 31.4 | – | – | – | – | – |
| Nc1cccc(-c2cc3c(-c4cccc(-n5ccc6cc(C7CC7)cc(F)c6c5=O)c4CO)ccnc3[nH]2)c1 | 2410 | 110 | – | – | – | – | – |
| CN(C)C(=O)N1CC=C(c2cc3c(-c4cccc(-n5ccc6cc(C7CC7)cc(F)c6c5=O)c4CO)ccnc3[nH]2)CC1 | 14 | 6 | 1.9 | 3420 | 534 | 739 | 20 |
| CN(C)S(=O)(=O)N1CC=C(c2cc3c(-c4cccc(-n5ccc6cc(C7CC7)cc(F)c6c5=O)c4CO)ccnc3[nH]2)CC1 | 27 | 9.7 | – | – | – | – | – |
| CN(C)C(=O)N1CC=C(c2cc3c(-c4cccc(-n5ccc6cc(C7CC7)cc(F)c6c5=O)c4CO)cccc3[nH]2)CC1 | > 5000 | > 5000 | – | – | – | – | – |
| CC(=O)N1CC=C(c2cc3c(-c4cccc(-n5ccc6cc(C7CC7)cc(F)c6c5=O)c4CO)ccnc3[nH]2)CC1 | 12 | 6.7 | – | – | – | – | – |
| O=c1c2c(F)cc(C3CC3)cc2ccn1-c1cccc(-c2ccnc3[nH]c(-c4ccc(CN5CCOCC5)cc4)cc23)c1CO | 69 | 18.1 | – | – | – | – | – |
| COc1ccc(-c2cc3c(-c4cccc(-n5ccc6cc(C7CC7)cc(F)c6c5=O)c4CO)ccnc3[nH]2)cn1 | 196 | 68.3 | – | – | – | – | – |
| CN(C)C(=O)c1ccc(-c2nc3c(-c4cccc(-n5ccc6cc(C7CC7)cc(F)c6c5=O)c4CO)ccnc3[nH]2)cc1 | 92.7 | 33.3 | – | – | – | – | – |
| Cc1cc2c(-c3cccc(-n4ccc5cc(C6CC6)cc(F)c5c4=O)c3CO)ccnc2[nH]1 | 213 | 395 | – | – | – | – | – |
| Cn1ccc(-c2cc3c(-c4cccc(-n5ccc6cc(C7CC7)cc(F)c6c5=O)c4CO)ccnc3[nH]2)n1 | 9.5 | 20.6 | – | – | – | – | – |
| O=C(C1CC1)N1CC=C(c2cc3c(-c4cccc(-n5ccc6cc(C7CC7)cc(F)c6c5=O)c4CO)ccnc3[nH]2)CC1 | 16 | 10.4 | – | – | – | – | – |
| O=C(N1CC=C(c2cc3c(-c4cccc(-n5ccc6cc(C7CC7)cc(F)c6c5=O)c4CO)ccnc3[nH]2)CC1)N1CCOCC1 | 42 | 7.3 | – | – | – | – | – |
| CN1CCN(c2ccc(Nc3cc(-c4cccc(-n5ccc6cc(C7CC7)cc(F)c6c5=O)c4CO)cn(C)c3=O)nc2)CC1 | – | – | 4 | 1050 | 264 | 134 | 53.3 |
| O=c1c2c(F)cc(C3CC3)cc2ccn1-c1cccc(-c2ccnc3[nH]c(-c4ccc(O)cc4)cc23)c1CO | 110 | 39.8 | – | – | – | – | – |
| CN(C)C(=O)N1CC=C(c2cc3c(-c4cccc(-n5ccc6cc(C7CC7)cc(F)c6c5=O)c4CO)ncnc3[nH]2)CC1 | – | – | 0.8 | 1790 | 324 | 422 | 43.3 |
